The subject of data set [1] is HepG2. The data set is described as follows: Disruption of mitochondrial membrane potential in human HepG2 cells at less than IC50 concentration after 30 mins by DiOC2 probe based fluorescence assay. The settings on record: hepg2, 0.5 h. It is filed as ADME, cell-based.
Data set [2] relates to Mycobacterium tuberculosis. Nature of the data set: Disruption of membrane potential loss in Mycobacterium tuberculosis H37Rv at MBC concentration at pH 4.5 after 15 mins measured at pH 5.6 by DiOC2 probe based fluorescence assay. It is filed as functional, organism-based. In a few lines:
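Mid-log Mtb grown in 7H9-OADC-Tw, concentrated to OD590 ~1.0 in 7H9-Tw adjusted to assay pH (6.8 or 5.6), loaded with 15 μM DiOC2 for 20 min at RT, washed, then exposed to 2-fold serial dilutions for 15 min at RT; red (488/650 nm) to green (488/530 nm) fluorescence ratio; CCCP positive, DMSO vehicle controls; representative of two runs.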

Data set [3] deals with HepG2. Nature of the data set: Disruption of mitochondrial membrane potential in human HepG2 cells up to 200 uM after 30 mins by DiOC2 probe based fluorescence assay. The settings on record: hepg2, 0.5 h. It is filed as ADME, cell-based.
Data set [4] relates to Mycobacterium tuberculosis. Nature of the data set: Disruption of membrane potential loss in Mycobacterium tuberculosis H37Rv at < MBC concentration at pH 4.5 after 15 mins measured at pH 6.8 by DiOC2 probe based fluorescence assay. It is filed as functional, organism-based.
Data set [5] concerns Mycobacterium tuberculosis. The data set is described as follows: Antitubercular activity against non-replicating Mycobacterium tuberculosis H37Rv assessed as microbial killing at 115 to 230 uM at pH 5.5. It is filed as functional, organism-based. The settings on record: TDE = time-dependent effect. In a few lines:
(§1)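 Non-replicating kill kinetics: late-log H37Rv (OD590 0.6–1.0) resuspended in phosphate citrate buffer with 0.05% tyloxapol, inoculated at ~10⁶ CFU mL⁻¹, compound added (2% DMSO final), incubated standing at 37 °C; aliquots plated for CFU every 7 days, plates counted after 4 weeks at 37 °C.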

Data set [6] deals with Mycobacterium tuberculosis. Nature of the data set: Antitubercular activity against non-replicating Mycobacterium tuberculosis H37Rv assessed as microbial killing at 130 to 260 uM at pH 5.5. It is filed as functional, organism-based. The settings on record: TDE = time-dependent effect. In a few lines:
as §1

The subject of data set [7] is Mycobacterium tuberculosis. Nature of the data set: Antitubercular activity against non-replicating Mycobacterium tuberculosis H37Rv assessed as microbial killing at 125 to 250 uM at pH 5.5. It is filed as functional, organism-based. The settings on record: TDE = time-dependent effect. In a few lines:
as §1

Data set [8] has as its system Mycobacterium tuberculosis. The data set is described as follows: Antitubercular activity against Mycobacterium tuberculosis H37Rv infected in mouse RAW264.7 cells. Type of data set: functional, organism-based.
Data set [9] relates to RAW264.7. The data set is described as follows: Cytotoxicity against mouse RAW264.7 cells. Type of data set: cell-based.
Data set [10] has as its system Mycobacterium tuberculosis. The data set is described as follows: Antitubercular activity against non-replicating Mycobacterium tuberculosis H37Rv assessed as microbial killing at 145 to 290 uM at pH 5.5. The settings on record: TDE = time-dependent effect. It is filed as functional, organism-based. In a few lines: as §1
For data set [11], the system named is Mycobacterium tuberculosis. The data set is described as follows: Antitubercular activity against non-replicating Mycobacterium tuberculosis H37Rv assessed as log reduction in CFU at 10 to 100 uM at pH 4.5 to 6.8 after 7 days. It is filed as functional.

Active and inactive are the calls of the source. The calls are words filed in the database; no cut-off is given here.

As to `O=C(Nc1ccccc1)c1ccccc1NS(=O)(=O)c1ccc(Br)cc1`, the Activity result in data set [1] is “Toxic”. In addition, the outcome in data set [2] was Active.
For `NC(=O)c1ccccc1NS(=O)(=O)c1ccc(Br)cc1`, in [3], the Activity entry was “Non-Toxic”. Further, the outcome in data set [2] was inactive.
For the compound `O=C(Nc1ccc(Cl)cc1Cl)c1ccccc1NS(=O)(=O)c1ccc(Br)cc1`, the result in data set [4] and in [2] was Active.
For `CN(C(=O)c1ccccc1NS(=O)(=O)c1ccc(Br)cc1)c1ccc(Cl)cc1Cl`, in data set [1], the Activity entry is recorded as “Toxic”. The outcome in data set [4] and in data set [2] was Active.
With `O=C(Nc1ccc(Cl)cc1)c1ccccc1NS(=O)(=O)c1ccc(Br)cc1`, the Activity result in data set [5] was “Tde”.
Turning to `O=C(Nc1ccccn1)c1ccccc1NS(=O)(=O)c1ccc(Br)cc1`, the Activity entry in [6] was “Tde”.
Regarding `Cc1ccc(S(=O)(=O)Nc2ccccc2C(=O)Nc2ccc(Cl)cc2Cl)cc1`, in data set [7], the Activity result is “Tde”.
As to `CCNc1ccccc1C(=O)Nc1ccc(Cl)cc1Cl`, the Activity entry in data set [3] is “Non-Toxic”. Also, the result in [2] was Active.
As for `CCCCNC(=O)c1ccccc1NS(=O)(=O)c1ccc(Br)cc1`, the Activity entry in [1] is given as “Toxic”. Further, the result in data set [4] and in data set [2] was Active.
Regarding `O=[N+]([O-])c1c(Sc2ccccn2)ccc2nsnc12`, the Activity result in [1] is “Toxic”.
In the case of `CCN(C)c1ccccc1C(=O)Nc1ccc(Cl)cc1Cl`, in [8], the result was Active. The Activity entry in data set [9] is “Toxic”.
Consider `CS(=O)(=O)Nc1ccccc1C(=O)Nc1ccc(Cl)cc1Cl`, for which, in data set [10], the Activity result is “Tde”.
Consider `O=[N+]([O-])c1cc2nc(C(F)(F)F)[nH]c2c2nsnc12`, for which, in [11], the Activity is listed as over 4 log10CFU.
For `Cc1nnc(Sc2ccc3nsnc3c2[N+](=O)[O-])s1`, in data set [1], the Activity result is “Toxic”.
